Compound activity (PubChem)
Only some compounds are listed: those with a hit (about 2.1% of all), similar ones and a draw of the others.
RanGTP-Impb inh = disruptors of Ran-importin-beta complex formation – biochemical, FRET, CFP-Ran, YFP-importin-beta, homogeneous, primary screen; inhibition, % (no concentration beside the values); 300,000 compounds, 1.1% hits; cell-free CFP-Ran/YFP-importin-beta FRET ratio;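 active = more than half of the replicate wells show a fall in the fluorescence ratio signal beyond about 16%, limit read from the data, passing the limit was not always enough; inconclusive = exactly half of the replicate wells pass the set limit; inactive = fewer than half of replicates pass the limit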
m-calpain inh = calpain II (pig) inhibition | AID 1236 | purified calpain II, fluorogenic peptide substrate, 30 min | inhibition, % at 16 µM | 220,000 compounds, 0.37% hits;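 active = inhibition above about 50%, limit read from the data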
Runt-CBFb FRET = Runt domain-CBFb interaction inhibition | Q01196+Q13951 | Cerulean-Runt/Venus-CBFb FRET ratio 530/480, 1 h | inhibition, % at 20 µM | 220,000 compounds, 0.46% hits | AID 1496;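 active = inhibition over about 50% at 20 µM in the single-dose screen, limit read from the data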
Target sequence (Q01196 whole entry, looked up, the tested form may be a part): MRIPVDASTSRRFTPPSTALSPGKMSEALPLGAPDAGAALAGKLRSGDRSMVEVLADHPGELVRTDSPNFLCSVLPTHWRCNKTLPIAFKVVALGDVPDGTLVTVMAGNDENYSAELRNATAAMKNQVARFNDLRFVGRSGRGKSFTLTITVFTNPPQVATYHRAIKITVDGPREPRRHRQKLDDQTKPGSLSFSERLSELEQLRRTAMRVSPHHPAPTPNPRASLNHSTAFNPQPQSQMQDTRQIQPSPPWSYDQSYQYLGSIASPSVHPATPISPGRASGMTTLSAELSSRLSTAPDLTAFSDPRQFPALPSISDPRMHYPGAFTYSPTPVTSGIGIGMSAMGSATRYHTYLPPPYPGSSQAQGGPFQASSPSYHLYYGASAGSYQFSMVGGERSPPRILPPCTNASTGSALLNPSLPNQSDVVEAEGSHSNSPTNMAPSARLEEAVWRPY
Target sequence (Q13951 whole entry, looked up, the tested form may be a part): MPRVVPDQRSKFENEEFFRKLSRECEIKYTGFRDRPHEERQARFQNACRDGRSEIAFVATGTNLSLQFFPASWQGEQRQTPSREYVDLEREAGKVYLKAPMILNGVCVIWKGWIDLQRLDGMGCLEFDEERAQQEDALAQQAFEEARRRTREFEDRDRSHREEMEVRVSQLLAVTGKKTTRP
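test system = Cerulean-Runt domain fusion protein, energy donor | probe or stimulus = Venus-CBFb binding partner, 100 nM | incubation = two 1 h room-temperature incubations shielded from light | detection = fluorescence energy transfer, 422 nm excitation, 530/480 nm emission | measure = loss of energy transfer signal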
FAS-TE inh = FAS thioesterase (human) inhibition; P49327; recombinant FAS-TE, OMFH fluorogenic substrate, fluorescence endpoint; inhibition, % at 15 µM; 360,000 compounds, 0.67% hits; AID 602261;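 active = compounds whose normalised, plate-corrected inhibition of enzyme fluorescence in the single-dose primary screen is 50% or more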
Runt-SMMHC FRET = Runt domain-CBFb-SMMHC interaction inhibition. Cerulean-Runt/Venus-CBFb-SMMHC FRET ratio 530/480, 1 h. inhibition, % at 20 µM. AID 1434. 220,000 compounds, 0.74% hits. Q01196+Q13951;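 active = mean inhibition across duplicate retests at 20 µM reaching about 50%, limit read from the data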;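 also: inhibitors lower the FRET ratio by blocking Runt binding to CBFb-SMMHC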
FAS-TE conf = FAS thioesterase (human) inhibition, confirmation; recombinant FAS-TE, OMFH fluorogenic substrate, fluorescence; AID 624325; inhibition, % at 15 µM; 2,300 compounds, 45% hits; shares compounds with FAS-TE inh;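 active = compounds inhibiting the enzyme by at least 50% at 15 µM in any one of the replicates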
Numbers stand for hits; . = inactive; ? = inconclusive; / = no result shown.

SMILES	RanGTP-Impb inh	m-calpain inh	Runt-CBFb FRET	FAS-TE inh	Runt-SMMHC FRET	FAS-TE conf
Cc1ccc2c(c1)[C@H]1[C@H](CO2)[C@H](c2ccccc2)[C@]2(C)C(=O)N(Cc3ccc(F)cc3)CC(=O)N12	/	/	/	.	/	/
O=C(c1cccc(S(=O)(=O)N2CCCC2)c1)c1cccc(S(=O)(=O)N2CCCC2)c1	.	.	.	54	.	48
N#Cc1ccc(CSc2ccc(S(=O)(=O)N3CCCC3)cn2)cc1	/	/	/	64	/	64
O=C(Nn1c(C2CCCCC2)nc2ccccc2c1=O)c1ccc([N+](=O)[O-])cc1Cl	.	.	.	61.5	.	43.0
Cc1ccc(OCCNC(=O)CNC(=O)c2ccc(Cl)c([N+](=O)[O-])c2)cc1	/	/	/	62	/	54
Nc1nc(Cl)cc(NCCc2ccccc2)n1	.	.	.	/	.	/
CN(C(=O)COc1ccccc1C(=O)NCCOc1ccccc1)c1ccccc1	.	.	.	.	.	/
Cc1ccc(NC(=O)C(OC(=O)c2ccc(C=O)cc2)c2ccccc2)cc1Cl (stereo unspecified)	.	.	.	50	.	.
CCn1nc(NC(C)=O)c2cc3ccc(C)cc3nc21	.	/	/	.	/	/
CC[C@@]12C(=O)N(c3cccc(Br)c3)C(=O)N1[C@H](c1ccc(F)cc1)[C@@H]1C(=O)N(C3CCCCC3)C(=O)[C@@H]12	.	/	/	51.9	/	.
CCn1c(SCC(=O)Nc2cc(C)on2)nc2sc3c(c2c1=O)CCCC3	?	.	.	.	.	/
CCNC(=S)N(Cc1cc2cc(C)cc(C)c2[nH]c1=O)C1CCCC1	.	.	.	.	.	/
CC(=O)c1cn(CC(=O)NCc2ccc3c(c2)OCO3)c2ccccc12	.	.	.	.	.	/
O=S(=O)(c1ccc(-c2csc(Nc3ccc(Br)cc3)n2)cc1)N1CCCC1	.	.	.	.	.	/
COc1ccc(-n2c(Cc3ccccc3)nnc2SCc2ccc([N+](=O)[O-])cc2)cc1	/	.	.	.	.	/
Cn1c(=NC(=O)c2ccc(S(=O)(=O)N3CCCc4ccccc43)cc2)sc2cc(S(C)(=O)=O)ccc21	.	.	.	83	.	.
CCN(C[C@H]1N[C@@](CC)(C(=O)OC)[C@H]2C(=O)N(C)C(=O)[C@@H]12)S(=O)(=O)c1ccc(C(F)(F)F)cc1	/	/	/	.	/	/
COc1cc(-c2ccc3c(=O)c4ccccc4sc3c2)cc(OC)c1OC	/	/	/	.	/	/
Fc1ccc(NC(=S)N2CCc3ccccc3C2)c(F)c1	.	.	.	.	.	/
Cn1c(=O)n(C)c2cc([N+](=O)[O-])c(N3CCN(S(=O)(=O)c4ccc(C(C)(C)C)cc4)CC3)cc21	.	.	.	73	.	.
O=C(Cn1c(=O)c2sccc2n(Cc2cccc([N+](=O)[O-])c2)c1=O)NCCc1ccccc1	.	.	.	57.1	.	62.8
CCc1cc2c(=O)c(-c3nc4ccccc4n3C)c(C)oc2c(CN(CC)CC)c1O	.	.	.	.	.	/
O=C(CN1CCSC1=NCc1ccccc1)c1ccc(Cl)c(Cl)c1	.	.	.	54	.	.
Cc1ccccc1OCCC(=O)OCC(=O)NC1CC1	.	/	/	.	/	/
CCC1C(c2ccccc2)=CCC(C(=O)O)C1C (stereo unspecified)	/	/	/	.	/	/
O=C(NCCCCc1ccccc1)C1CC(c2cccc([N+](=O)[O-])c2)=NO1 (stereo unspecified)	.	.	.	66.1	.	75.9
O=C(Cn1cc([N+](=O)[O-])cn1)N1CCc2ccccc2C1	?	.	.	56	.	58
Cc1cccn2c(=O)nc(SCC(=O)N3N=C(c4cccs4)CC3c3ccc(F)cc3)nc12 (stereo unspecified)	.	/	/	54	/	.
COc1cccc(NC(=O)COc2c(F)c(F)c(C(F)(F)F)c(F)c2F)c1	.	.	.	58.2	.	36.7
